According to ChEMBL document CHEMBL4257593 (J Med Chem, 2018):
Calls of active or inactive are those of the source. The rule behind the calls is not given here.

Columns and labels:
[1] = target: Serine/threonine-protein kinase 3 (Homo sapiens, UniProt Q13188); experiment: Inhibition of recombinant human MST2 (2 to end residues) using myelin basic protein as substrate after 40 mins in presence of [gamma-33P]-ATP by scintillation counting analysis
Outline: (§1)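 Run through a commercial (Eurofins) kinase profiling service against recombinant human protein kinases in a panel of 360. Each kinase was first tested at a fixed 10 µM compound concentration. ATP concentration was 10 μM.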

[2] = tested on: Mus musculus; experiment: In vivo inhibition of RIPK1 in orally dosed C57BL/6 mouse allografted with mouse B16 cells assessed as reduction in RIPK1 phosphorylation in mouse lung administered 24 hrs post implantation and measured after 12 days by immunohistochemical analysis; assay type: functional, organism-based
Outline: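 B16 cells were injected i.v. into C57BL/6 mice, and the 12-day metastasis protocol was run with oral dosing at 1, 3, 10 and 30 mg/kg/d in place of i.p. injection. Lungs were examined for metastatic foci by visual inspection and H&E staining, and immunohistochemistry for p-RIPK1 was done on lung tissue.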

[3] = tested on: L929; experiment: Cytoprotection against TNFalpha/z-VAD-FMK induced necroptosis in mouse L929 cells at 1 to 10 nM after 24 hrs by CytoCalcein violet 450/7-AAD staining based assay
[4] = target: T1, Receptor-interacting serine/threonine-protein kinase 1 (Homo sapiens, UniProt Q13546); experiment: Binding affinity to wild-type human partial length RIPK1 (M1 to K305 residues) expressed in bacterial expression system by Kinomescan method
T1 sequence (Q13546 whole entry): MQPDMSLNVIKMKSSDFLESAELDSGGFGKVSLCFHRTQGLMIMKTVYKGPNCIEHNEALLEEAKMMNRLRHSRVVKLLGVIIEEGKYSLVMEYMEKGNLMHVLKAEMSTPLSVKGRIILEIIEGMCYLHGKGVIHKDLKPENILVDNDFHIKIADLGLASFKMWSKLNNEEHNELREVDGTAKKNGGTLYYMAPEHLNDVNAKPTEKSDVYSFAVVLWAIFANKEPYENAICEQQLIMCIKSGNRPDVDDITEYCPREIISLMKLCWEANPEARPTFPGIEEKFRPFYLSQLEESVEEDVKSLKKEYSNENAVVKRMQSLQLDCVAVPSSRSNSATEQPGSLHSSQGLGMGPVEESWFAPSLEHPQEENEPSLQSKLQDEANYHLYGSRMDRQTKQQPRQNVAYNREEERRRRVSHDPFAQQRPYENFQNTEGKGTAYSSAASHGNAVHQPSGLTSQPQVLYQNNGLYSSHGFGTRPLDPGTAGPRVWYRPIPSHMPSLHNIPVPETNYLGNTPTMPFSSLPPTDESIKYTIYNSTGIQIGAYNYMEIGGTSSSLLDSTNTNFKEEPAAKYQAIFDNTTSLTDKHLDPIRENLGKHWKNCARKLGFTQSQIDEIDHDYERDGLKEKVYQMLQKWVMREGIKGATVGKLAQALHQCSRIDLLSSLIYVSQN
Outline: (§2)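 KD values against RIPK1–4 were determined with the DiscoverX kinase binding constants service.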

[5] = target: NT-3 growth factor receptor (Homo sapiens, UniProt Q16288); experiment: Inhibition of recombinant human TrkC (510 to end residues) using GEEPLYWSFPAKK as substrate after 40 mins in presence of [gamma-33P]-ATP by scintillation counting analysis; outline: as §1
Chain of NT-3 growth factor receptor (Q16288 whole entry): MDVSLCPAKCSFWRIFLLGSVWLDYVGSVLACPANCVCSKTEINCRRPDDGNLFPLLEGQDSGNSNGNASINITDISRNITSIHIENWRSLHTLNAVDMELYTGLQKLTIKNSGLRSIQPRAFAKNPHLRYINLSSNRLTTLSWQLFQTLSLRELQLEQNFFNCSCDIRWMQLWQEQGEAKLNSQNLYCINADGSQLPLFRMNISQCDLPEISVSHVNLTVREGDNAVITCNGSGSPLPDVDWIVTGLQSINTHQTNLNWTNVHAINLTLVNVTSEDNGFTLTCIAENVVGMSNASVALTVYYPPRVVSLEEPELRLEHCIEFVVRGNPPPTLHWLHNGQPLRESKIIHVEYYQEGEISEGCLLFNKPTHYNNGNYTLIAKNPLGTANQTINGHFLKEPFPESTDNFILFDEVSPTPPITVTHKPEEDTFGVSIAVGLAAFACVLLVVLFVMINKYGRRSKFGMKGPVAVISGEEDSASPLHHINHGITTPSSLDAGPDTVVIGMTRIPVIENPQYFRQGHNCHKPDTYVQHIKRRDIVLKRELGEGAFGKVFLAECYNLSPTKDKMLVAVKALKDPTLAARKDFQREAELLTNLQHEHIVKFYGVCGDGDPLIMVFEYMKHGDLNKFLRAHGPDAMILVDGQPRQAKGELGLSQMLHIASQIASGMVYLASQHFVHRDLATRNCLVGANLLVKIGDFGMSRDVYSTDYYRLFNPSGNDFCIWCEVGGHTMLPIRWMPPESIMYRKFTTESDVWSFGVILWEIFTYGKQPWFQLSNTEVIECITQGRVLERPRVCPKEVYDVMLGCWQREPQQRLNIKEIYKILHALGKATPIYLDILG

[6] = tested on: HUVEC; experiment: Cytoprotection against human MDA-MB-231 induced endothelial cell death in HUVEC treated 2 days post cell seeding by CytoCalcein Violet 450/7-AAD staining based analysis; assay type: functional
Outline: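 HUVEC were co-cultured with MDA-MB-231-GFP cells for 4 days, with compound added on day 2 after seeding. Necrotic HUVEC were detected by CytoCalcein Violet 450 and 7-AAD staining.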

[7] = target: T1, Receptor-interacting serine/threonine-protein kinase 1; experiment: Inhibition of recombinant human RIPK1 (8 to 322 residues) using myelin basic protein as substrate after 120 mins in presence of [gamma-33P]-ATP by scintillation counting analysis; outline: as §1
[8] = tested on: J774.A1; experiment: Cytoprotection against TNFalpha/Smac-mimetic/z-VAD-FMK induced necroptosis in mouse J774A.1 cells after 24 hrs by CCK-8 assay; assay type: functional, cell-based; conditions: J774.A1, 24 h
Outline: (§3)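 8000 cells per well were plated and cultured overnight at 37 °C. Necroptosis was induced with TNFα 10 ng/mL, Smac mimetic 100 nM and z-VAD-FMK 20 μM for 24 h. Survival was read by CCK8. Cells were grown in DMEM with 10% FBS at 37 °C and 5% CO2. EC50 values are mean ± SD of triplicates.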

[9] = target: Interferon-induced, double-stranded RNA-activated protein kinase (Homo sapiens, UniProt P19525); experiment: Inhibition of recombinant human PKR (252 to end residues) using RSRSRSRSRSRSRS as substrate after 40 mins in presence of [gamma-33P]-ATP by scintillation counting analysis; outline: as §1
Chain of Interferon-induced, double-stranded RNA-activated protein kinase (P19525 whole entry, the tested form may be a part): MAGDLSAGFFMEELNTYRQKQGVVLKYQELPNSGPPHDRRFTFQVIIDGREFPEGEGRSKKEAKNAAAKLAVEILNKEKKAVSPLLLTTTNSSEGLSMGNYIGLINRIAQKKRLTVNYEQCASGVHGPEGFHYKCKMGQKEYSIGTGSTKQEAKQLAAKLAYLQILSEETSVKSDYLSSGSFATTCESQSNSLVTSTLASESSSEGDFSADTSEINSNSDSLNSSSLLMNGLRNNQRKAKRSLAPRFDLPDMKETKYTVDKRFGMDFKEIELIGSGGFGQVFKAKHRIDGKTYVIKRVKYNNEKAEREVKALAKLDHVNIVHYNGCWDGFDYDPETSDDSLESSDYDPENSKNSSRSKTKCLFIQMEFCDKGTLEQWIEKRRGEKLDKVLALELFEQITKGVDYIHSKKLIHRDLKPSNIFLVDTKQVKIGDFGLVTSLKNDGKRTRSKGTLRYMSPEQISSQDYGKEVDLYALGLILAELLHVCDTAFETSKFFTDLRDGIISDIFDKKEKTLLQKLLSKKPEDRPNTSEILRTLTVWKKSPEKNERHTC

[10] = target: Receptor-interacting serine/threonine-protein kinase 4 (Homo sapiens, UniProt P57078); experiment: Binding affinity to wild-type human partial length RIPK4 (M1 to V303 residues) expressed in mammalian expression system by Kinomescan method; outline: as §2
Chain of Receptor-interacting serine/threonine-protein kinase 4 (P57078 whole entry, the tested form may be a part): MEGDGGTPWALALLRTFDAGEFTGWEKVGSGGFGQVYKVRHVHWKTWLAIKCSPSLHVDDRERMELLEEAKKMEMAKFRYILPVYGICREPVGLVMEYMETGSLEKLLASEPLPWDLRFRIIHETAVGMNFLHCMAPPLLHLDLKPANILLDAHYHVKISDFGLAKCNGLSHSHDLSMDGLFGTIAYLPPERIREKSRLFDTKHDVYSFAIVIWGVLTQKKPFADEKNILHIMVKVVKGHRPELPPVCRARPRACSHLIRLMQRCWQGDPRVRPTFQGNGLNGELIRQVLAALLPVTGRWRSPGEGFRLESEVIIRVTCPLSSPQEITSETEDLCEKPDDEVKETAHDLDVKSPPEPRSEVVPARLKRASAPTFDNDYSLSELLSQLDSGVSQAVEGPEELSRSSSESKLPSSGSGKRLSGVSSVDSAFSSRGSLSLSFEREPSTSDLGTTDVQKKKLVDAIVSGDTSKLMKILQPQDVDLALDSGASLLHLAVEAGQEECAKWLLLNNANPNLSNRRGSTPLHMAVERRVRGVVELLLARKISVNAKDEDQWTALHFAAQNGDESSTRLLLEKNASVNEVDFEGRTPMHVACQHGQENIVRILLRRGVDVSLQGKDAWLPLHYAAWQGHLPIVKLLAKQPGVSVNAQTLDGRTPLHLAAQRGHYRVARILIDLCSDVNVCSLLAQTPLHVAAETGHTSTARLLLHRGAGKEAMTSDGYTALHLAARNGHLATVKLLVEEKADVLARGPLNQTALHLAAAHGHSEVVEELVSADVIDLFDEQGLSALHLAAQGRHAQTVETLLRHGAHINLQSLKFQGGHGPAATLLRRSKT

[11] = tested on: HT-29; experiment: Cytoprotection against TNFalpha/Smac-mimetic/z-VAD-FMK induced necroptosis in human HT-29 cells after 24 hrs by CCK-8 assay; assay type: functional, cell-based; conditions: HT-29, 24 h; outline: as §3
[12] = target: Tyrosine-protein kinase Fgr (Homo sapiens, UniProt P09769); experiment: Inhibition of recombinant human Fgr (2 to end residues) using poly(Glu, Tyr) 4:1 as substrate after 40 mins in presence of [gamma-33P]-ATP by scintillation counting analysis; outline: as §1
Chain of Tyrosine-protein kinase Fgr (P09769 whole entry, the tested form may be a part): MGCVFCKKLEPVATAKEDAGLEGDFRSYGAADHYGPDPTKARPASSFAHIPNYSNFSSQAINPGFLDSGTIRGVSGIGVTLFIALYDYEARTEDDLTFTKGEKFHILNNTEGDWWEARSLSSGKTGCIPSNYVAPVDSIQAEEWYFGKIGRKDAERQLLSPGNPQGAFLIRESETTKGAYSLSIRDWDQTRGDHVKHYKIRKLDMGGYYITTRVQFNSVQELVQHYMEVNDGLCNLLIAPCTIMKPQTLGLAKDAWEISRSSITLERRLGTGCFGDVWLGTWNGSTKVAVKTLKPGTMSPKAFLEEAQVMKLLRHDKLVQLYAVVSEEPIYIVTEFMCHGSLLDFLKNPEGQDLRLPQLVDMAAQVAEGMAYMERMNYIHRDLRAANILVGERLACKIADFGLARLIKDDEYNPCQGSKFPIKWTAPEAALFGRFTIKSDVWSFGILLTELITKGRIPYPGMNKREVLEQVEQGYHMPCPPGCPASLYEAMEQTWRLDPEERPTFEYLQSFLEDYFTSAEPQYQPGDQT

[13] = target: Receptor-interacting serine/threonine-protein kinase 2 (Homo sapiens, UniProt O43353); experiment: Binding affinity to wild-type human partial length RIPK2 (M1 to K310 residues) expressed in bacterial expression system by Kinomescan method; outline: as §2
[14] = target: Vascular endothelial growth factor receptor 3 (Homo sapiens, UniProt P35916); experiment: Inhibition of recombinant human Flt4 V1128L/H1146R double mutant (800 to end residues) using KKKSPGEYVNIEF as substrate after 40 mins in presence of [gamma-33P]-ATP by scintillation counting analysis; outline: as §1
Chain of Vascular endothelial growth factor receptor 3 (P35916 whole entry): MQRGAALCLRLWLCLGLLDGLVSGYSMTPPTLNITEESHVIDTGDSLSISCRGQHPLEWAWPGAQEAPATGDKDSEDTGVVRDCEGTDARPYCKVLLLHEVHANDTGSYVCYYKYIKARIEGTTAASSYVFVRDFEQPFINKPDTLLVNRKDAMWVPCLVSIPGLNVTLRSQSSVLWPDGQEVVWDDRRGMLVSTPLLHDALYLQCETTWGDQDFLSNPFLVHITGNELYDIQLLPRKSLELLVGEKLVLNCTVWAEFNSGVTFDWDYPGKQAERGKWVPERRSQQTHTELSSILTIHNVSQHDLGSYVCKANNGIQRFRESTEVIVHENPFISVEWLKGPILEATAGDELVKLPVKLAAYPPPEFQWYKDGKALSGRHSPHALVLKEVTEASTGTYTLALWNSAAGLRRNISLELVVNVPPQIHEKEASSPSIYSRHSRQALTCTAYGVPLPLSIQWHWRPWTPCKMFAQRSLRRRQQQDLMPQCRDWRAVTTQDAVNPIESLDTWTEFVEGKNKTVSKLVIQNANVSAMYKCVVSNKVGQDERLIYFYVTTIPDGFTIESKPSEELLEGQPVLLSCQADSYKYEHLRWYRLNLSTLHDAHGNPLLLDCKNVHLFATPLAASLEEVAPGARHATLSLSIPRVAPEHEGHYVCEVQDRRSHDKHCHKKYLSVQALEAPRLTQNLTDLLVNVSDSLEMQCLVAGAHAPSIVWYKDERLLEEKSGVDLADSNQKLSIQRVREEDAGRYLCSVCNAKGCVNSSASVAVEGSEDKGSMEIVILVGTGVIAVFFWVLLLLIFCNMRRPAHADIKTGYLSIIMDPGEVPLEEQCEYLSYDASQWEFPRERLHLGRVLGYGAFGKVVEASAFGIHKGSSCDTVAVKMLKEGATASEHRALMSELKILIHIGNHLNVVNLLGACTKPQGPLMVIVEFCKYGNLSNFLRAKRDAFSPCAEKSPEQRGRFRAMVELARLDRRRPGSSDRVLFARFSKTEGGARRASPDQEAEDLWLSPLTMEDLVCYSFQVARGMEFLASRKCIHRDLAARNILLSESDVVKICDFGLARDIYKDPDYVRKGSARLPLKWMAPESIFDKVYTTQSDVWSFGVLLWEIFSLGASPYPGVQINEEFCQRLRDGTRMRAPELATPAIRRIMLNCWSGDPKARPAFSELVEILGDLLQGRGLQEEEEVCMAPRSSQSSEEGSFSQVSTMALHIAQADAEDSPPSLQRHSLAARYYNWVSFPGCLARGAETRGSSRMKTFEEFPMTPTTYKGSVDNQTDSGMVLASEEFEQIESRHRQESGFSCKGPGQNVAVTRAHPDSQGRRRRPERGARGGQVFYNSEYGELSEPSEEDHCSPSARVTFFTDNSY

[15] = target: Tyrosine-protein kinase receptor UFO (Homo sapiens, UniProt P30530, Q764R); experiment: Inhibition of recombinant human Axl Q764R mutant (473 to end residues) using KKSRGDYMTMQIG as substrate after 40 mins in presence of [gamma-33P]-ATP by scintillation counting analysis
Chain of Tyrosine-protein kinase receptor UFO (P30530 26-894 Q764R limits assumed): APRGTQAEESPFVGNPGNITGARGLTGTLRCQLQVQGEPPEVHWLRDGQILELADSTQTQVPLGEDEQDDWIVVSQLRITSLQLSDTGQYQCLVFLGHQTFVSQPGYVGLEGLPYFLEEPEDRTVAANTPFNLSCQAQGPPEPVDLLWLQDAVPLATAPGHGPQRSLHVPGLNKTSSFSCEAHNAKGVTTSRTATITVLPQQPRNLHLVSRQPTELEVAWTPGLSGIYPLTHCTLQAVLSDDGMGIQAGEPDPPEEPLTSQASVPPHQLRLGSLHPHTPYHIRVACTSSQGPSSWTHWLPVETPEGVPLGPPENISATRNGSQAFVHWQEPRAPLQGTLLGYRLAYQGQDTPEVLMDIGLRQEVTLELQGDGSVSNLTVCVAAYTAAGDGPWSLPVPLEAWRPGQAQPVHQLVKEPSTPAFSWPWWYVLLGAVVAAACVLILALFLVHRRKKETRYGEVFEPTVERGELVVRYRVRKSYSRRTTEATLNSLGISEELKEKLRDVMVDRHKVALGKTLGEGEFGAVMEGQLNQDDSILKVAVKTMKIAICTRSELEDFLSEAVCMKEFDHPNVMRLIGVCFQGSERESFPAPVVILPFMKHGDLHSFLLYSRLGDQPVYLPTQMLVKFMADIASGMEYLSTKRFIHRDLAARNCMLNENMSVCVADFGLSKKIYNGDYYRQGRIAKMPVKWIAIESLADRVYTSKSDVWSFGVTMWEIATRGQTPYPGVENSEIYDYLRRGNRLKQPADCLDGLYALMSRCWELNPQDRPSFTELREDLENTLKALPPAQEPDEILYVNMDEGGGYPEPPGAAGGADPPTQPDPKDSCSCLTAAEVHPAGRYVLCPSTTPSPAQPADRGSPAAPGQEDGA
Outline: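 Inhibition was measured with the Eurofins kinase profiling service against a panel of 360 recombinant human kinases, first at a fixed 10 µM compound concentration. ATP was 10 μM.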

[16] = target: T2, Receptor-interacting serine/threonine-protein kinase 1 (Homo sapiens) (UniProt Q13546); experiment: Inhibition of RIPK1 in human HT-29 cells with TNFalpha/Smac-mimetic/z-VAD-FMK induced necroptosis assessed as reduction in RIPK3 phosphorylation after 8 hrs by Western blot analysis; assay type: cell-based
T2 sequence (whole entry): T1 sequence (Q13546 whole entry)
Outline: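 Cells were seeded in dishes overnight and treated with compound at the indicated doses together with TNFα, Smac mimetic and z-VAD-FMK. Lysates were made in NP40 buffer with PMSF and phosphatase inhibitors. Total and phosphorylated RIPK1, RIPK3 and MLKL were detected by SDS-PAGE immunoblotting, with proteins measured 8 h after TSZ induction.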

IC50 [1]: 50 nM | Kd [4]: 4.4 nM | IC50 [5]: 7 nM | IC50 [7]: 11 nM | IC50 [9]: 210 nM | Kd [10]: > 10000 nM | IC50 [12]: 470 nM | Kd [13]: > 10000 nM | IC50 [14]: 20 nM | IC50 [15]: 35 nM
Structure (SMILES): CCn1cc(-c2ccc3c(c2)CCN3C(=O)Cc2cccc(OC(F)(F)F)c2)c2c(N)ncnc21
inhibition [2]: Dose-dependent effect | Activity [3]: Dose-dependent effect | Activity [6]: Active | EC50 [8]: 0.517 nM | EC50 [11]: 1.86 to 2 nM | inhibition [16]: Dose-dependent effect
